Test results from ChEMBL document CHEMBL4368880, “Synthesis and biological evaluation of 3-(1,3,4-oxadiazol-2-yl)-1,8-naphthyridin-4(1H)-ones as cisplatin sensitizers” (Medchemcomm, 2018).
Active and inactive are the calls of the source. The calls are words filed in the database; no cut-off is given here.

Experiments:
HCT-116 [1] = experiment: Induction of morphological changes in human HCT116 cells assessed as chromatin condensation at 2.5 uM measured after 24 hrs by Hoechst 33258 staining based fluorescence microscopic analysis; format: functional, cell-based
HCT-116 [2] = experiment: Potentiation of cisplatin-induced apoptosis in human HCT116 cells assessed as viable cells at 2.5 uM preincubated for 24 hrs followed by cisplatin addition and measured after 48 hrs by Annexin V-FITC/propidium iodide staining based flow cytometry (reference value: 73.2%); format: functional; conditions: read-out: Activity
In short: (§1)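 HCT116 pretreated with compound for 24 h, then cisplatin at 2.5 μM added for 48 h. Cells harvested, washed in cold PBS, pelleted, stained with annexin V-FITC and propidium iodide, and counted by flow cytometry. Three independent experiments.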

HepG2 [3] = experiment: Growth inhibition of human HepG2 cells at 5 uM after 24 hrs by MTT assay relative to control; format: functional; conditions: HepG2, 24 h, read-out: GI
In short: (§2)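 Monolayers seeded 24 h before treatment, then exposed to compound, with DMEM or RPMI 1640 plus 10% FBS as growth medium. MTT (5 mg mL–1 stock) incubated 2–4 h at 37 °C, formazan dissolved in DMSO, and absorbance read at 570 nm. Growth inhibition reported as % of control.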

A549 [4] = experiment: Growth inhibition of human A549 cells at 5 uM after 24 hrs by MTT assay relative to control; format: functional; conditions: A549, 24 h, read-out: GI; in short: as §2
HepG2 [5] = experiment: Growth inhibition of human HepG2 cells at 10 uM after 24 hrs by MTT assay relative to control; format: functional; conditions: HepG2, 24 h, read-out: GI; in short: as §2
HCT-116 [6] = experiment: Induction of apoptosis in human HCT116 cells assessed as necrotic cells at 2.5 uM after 24 hrs by Annexin V-FITC/propidium iodide staining based flow cytometry (reference value: […]); format: functional
HeLa [7] = experiment: Growth inhibition of human HeLa cells at 5 uM after 24 hrs by MTT assay relative to control; format: functional; conditions: read-out: GI; in short: as §2
HCT-116 [8] = experiment: Growth inhibition of human HCT116 cells at 5 uM after 24 hrs by MTT assay relative to control; format: functional; conditions: HCT-116, 24 h, read-out: GI; in short: as §2
MCF7 [9] = experiment: Growth inhibition of human MCF7 cells at 10 uM after 24 hrs by MTT assay relative to control; format: functional; conditions: MCF7, 24 h, read-out: GI; in short: as §2
HCT-116 [10] = experiment: Potentiation of cisplatin-induced morphological changes in human HCT116 cells assessed as cell shrinkage at 2.5 uM preincubated for 24 hrs followed by cisplatin addition and measured after 48 hrs by Hoechst 33258 staining based fluorescence microscopic analysis; format: functional
In short: (§3)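 HCT116 given compound for 24 h, then cisplatin (2.5 μM) for 48 h. Fixed in 4% paraformaldehyde, stained with Hoechst 33258 at 5 μg mL–1, and nuclei examined and counted under a fluorescence microscope. Blue fluorescence quantified, with t-test over three independent experiments.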

HeLa [11] = experiment: Growth inhibition of human HeLa cells at 10 uM after 24 hrs by MTT assay relative to control; format: functional; conditions: read-out: GI; in short: as §2
HCT-116 [12] = experiment: Potentiation of cisplatin-induced morphological changes in human HCT116 cells assessed as chromatin condensation at 2.5 uM preincubated for 24 hrs followed by cisplatin addition and measured after 48 hrs by Hoechst 33258 staining based fluorescence microscopic analysis; format: functional, cell-based; in short: as §3
A549 [13] = experiment: Growth inhibition of human A549 cells at 10 uM after 24 hrs by MTT assay relative to control; format: functional; conditions: A549, 24 h, read-out: GI; in short: as §2
L02 [14] = experiment: Cytotoxicity against human LO2 cells assessed as reduction in cell growth at 2.5 uM preincubated for 24 hrs followed by cisplatin addition and measured after 48 hrs by MTT assay; format: cell-based; conditions: l02, 48 h
HCT-116 [15] = experiment: Potentiation of cisplatin-induced apoptosis in human HCT116 cells assessed as early apoptotic cells at 2.5 uM preincubated for 24 hrs followed by cisplatin addition and measured after 48 hrs by Annexin V-FITC/propidium iodide staining based flow cytometry (reference value: 4.07%); format: functional; in short: as §1
HCT-116 [16] = experiment: Potentiation of cisplatin-induced apoptosis in human HCT116 cells assessed as necrotic cells at 2.5 uM preincubated for 24 hrs followed by cisplatin addition and measured after 48 hrs by Annexin V-FITC/propidium iodide staining based flow cytometry (reference value: 11.3%); format: functional; in short: as §1
KB [17] = experiment: Growth inhibition of human KB cells at 10 uM after 24 hrs by MTT assay relative to control; format: functional; conditions: read-out: GI; in short: as §2
HCT-116 [18] = experiment: Induction of apoptosis in human HCT116 cells assessed as early apoptotic cells at 2.5 uM after 24 hrs by Annexin V-FITC/propidium iodide staining based flow cytometry (reference value: 5.75%); format: functional
[19] = target: Serine/threonine-protein kinase ATR (Homo sapiens) (UniProt Q13535); experiment: Inhibition of ATR in human HCT116 cells assessed as reduction in cisplatin-induced CHK1 expression preincubated for 24 hrs followed by cisplatin addition and measured after 48 hrs by Western blot analysis; format: cell-based
Serine/threonine-protein kinase ATR (Homo sapiens), sequence (Q13535 whole entry, looked up): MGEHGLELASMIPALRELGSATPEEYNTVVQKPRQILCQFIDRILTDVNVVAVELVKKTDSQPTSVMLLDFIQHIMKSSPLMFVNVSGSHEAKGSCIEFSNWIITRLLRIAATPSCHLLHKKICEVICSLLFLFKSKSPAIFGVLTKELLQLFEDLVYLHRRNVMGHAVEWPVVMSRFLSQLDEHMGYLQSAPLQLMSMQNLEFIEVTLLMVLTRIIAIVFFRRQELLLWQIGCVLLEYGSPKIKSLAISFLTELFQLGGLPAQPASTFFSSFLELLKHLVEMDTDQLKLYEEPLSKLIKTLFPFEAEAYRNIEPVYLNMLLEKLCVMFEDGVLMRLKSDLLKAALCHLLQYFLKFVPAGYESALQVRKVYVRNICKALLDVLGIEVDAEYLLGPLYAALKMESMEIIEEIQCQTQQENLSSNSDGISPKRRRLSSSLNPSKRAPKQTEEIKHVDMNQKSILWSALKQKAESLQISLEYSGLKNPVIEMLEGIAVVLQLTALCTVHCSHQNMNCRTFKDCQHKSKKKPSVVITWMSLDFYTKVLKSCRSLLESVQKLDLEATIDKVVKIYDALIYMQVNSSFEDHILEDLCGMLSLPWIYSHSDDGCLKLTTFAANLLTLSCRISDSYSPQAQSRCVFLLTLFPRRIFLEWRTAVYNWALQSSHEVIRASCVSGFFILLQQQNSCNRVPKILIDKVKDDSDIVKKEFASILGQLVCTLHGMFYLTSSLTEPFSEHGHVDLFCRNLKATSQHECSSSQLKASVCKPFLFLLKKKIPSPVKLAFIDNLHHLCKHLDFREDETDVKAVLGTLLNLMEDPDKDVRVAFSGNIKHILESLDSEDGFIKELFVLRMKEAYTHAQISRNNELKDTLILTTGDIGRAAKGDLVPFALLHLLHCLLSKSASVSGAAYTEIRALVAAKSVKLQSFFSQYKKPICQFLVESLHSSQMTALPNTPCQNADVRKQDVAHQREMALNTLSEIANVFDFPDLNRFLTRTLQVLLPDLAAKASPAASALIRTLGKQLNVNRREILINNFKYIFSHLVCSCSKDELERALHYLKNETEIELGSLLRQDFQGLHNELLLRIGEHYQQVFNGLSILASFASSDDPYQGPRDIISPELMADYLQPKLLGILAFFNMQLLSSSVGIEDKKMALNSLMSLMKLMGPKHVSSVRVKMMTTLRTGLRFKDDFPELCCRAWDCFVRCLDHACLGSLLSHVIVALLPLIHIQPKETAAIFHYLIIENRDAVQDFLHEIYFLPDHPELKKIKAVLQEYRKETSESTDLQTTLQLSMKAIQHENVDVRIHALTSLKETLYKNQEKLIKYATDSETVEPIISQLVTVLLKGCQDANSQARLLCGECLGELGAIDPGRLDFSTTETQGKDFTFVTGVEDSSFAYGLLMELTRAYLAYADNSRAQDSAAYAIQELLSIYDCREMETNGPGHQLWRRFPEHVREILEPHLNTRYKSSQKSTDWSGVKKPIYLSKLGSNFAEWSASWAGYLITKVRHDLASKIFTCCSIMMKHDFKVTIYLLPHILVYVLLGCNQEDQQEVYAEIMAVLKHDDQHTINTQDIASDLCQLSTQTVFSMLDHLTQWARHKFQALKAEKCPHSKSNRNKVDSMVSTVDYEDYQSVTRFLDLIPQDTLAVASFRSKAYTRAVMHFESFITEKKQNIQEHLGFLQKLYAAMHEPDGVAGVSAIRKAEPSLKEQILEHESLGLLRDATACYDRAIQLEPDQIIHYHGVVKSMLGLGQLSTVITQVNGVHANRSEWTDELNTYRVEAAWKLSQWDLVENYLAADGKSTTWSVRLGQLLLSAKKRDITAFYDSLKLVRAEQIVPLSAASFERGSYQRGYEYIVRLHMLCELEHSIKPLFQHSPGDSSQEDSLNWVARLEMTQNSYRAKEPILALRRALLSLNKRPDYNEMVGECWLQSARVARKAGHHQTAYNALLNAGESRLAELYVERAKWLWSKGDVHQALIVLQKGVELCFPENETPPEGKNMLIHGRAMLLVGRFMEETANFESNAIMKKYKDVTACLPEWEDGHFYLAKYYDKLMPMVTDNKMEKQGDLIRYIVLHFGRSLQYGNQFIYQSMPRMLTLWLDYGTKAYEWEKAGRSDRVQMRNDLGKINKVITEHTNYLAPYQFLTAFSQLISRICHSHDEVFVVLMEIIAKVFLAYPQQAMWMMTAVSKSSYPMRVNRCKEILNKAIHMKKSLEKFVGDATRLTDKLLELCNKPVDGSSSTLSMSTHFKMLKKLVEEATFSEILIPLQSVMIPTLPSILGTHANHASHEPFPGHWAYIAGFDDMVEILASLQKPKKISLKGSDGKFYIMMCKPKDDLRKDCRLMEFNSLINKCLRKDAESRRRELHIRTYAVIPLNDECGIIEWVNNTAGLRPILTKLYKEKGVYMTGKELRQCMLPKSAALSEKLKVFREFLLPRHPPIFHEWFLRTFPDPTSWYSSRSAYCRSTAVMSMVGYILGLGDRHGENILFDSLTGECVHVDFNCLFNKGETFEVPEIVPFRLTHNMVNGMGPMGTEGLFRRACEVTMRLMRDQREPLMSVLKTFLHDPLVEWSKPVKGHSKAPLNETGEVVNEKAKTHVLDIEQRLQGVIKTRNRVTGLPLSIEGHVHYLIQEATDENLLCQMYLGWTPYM
In short: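 HCT116 exposed to compound for 24 h before 48 h with cisplatin at 2.5 μM. Lysis in RIPA buffer with protease and phosphatase inhibitors, protein measured by BCA, equal loads run on 12% SDS-PAGE and moved to PVDF. Blocked in 5% milk, anti-CHK1 mouse mAb overnight at 4 °C, HRP secondary and ECL detection, GAPDH as loading control.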

KB [20] = experiment: Growth inhibition of human KB cells at 5 uM after 24 hrs by MTT assay relative to control; format: functional; conditions: read-out: GI; in short: as §2
HCT-116 [21] = experiment: Growth inhibition of human HCT116 cells at 10 uM after 24 hrs by MTT assay relative to control; format: functional; conditions: HCT-116, 24 h, read-out: GI; in short: as §2
HCT-116 [22] = experiment: Induction of morphological changes in human HCT116 cells assessed as reduction in number of adherent cells at 2.5 uM measured after 24 hrs by Hoechst 33258 staining based fluorescence microscopic analysis; format: functional, cell-based
L02 [23] = experiment: Cytotoxicity against human LO2 cells assessed as reduction in cell growth at 5 to 10 uM after 24 hrs by MTT assay; format: cell-based; conditions: l02, 24 h
HCT-116 [24] = experiment: Induction of apoptosis in human HCT116 cells assessed as viable cells at 2.5 uM after 24 hrs by Annexin V-FITC/propidium iodide staining based flow cytometry (reference value: 76.5%); format: functional; conditions: HCT-116, 24 h, read-out: Activity
HCT-116 [25] = experiment: Potentiation of cisplatin-induced antiproliferative activity against human HCT116 cells assessed as cell growth inhibition at 2.5 uM preincubated for 24 hrs followed by 2.5 uM cisplatin addition and measured after 48 hrs by MTT assay (reference value: 26.98 +/-2.84%); format: functional; conditions: read-out: GI
HCT-116 [26] = experiment: Potentiation of cisplatin-induced morphological changes in human HCT116 cells assessed as reduction in number of adherent cells at 2.5 uM preincubated for 24 hrs followed by cisplatin addition and measured after 48 hrs by Hoechst 33258 staining based fluorescence microscopic analysis; format: functional, cell-based; in short: as §3
HCT-116 [27] = experiment: Growth inhibition of human HCT116 cells at 2.5 uM after 24 hrs by MTT assay relative to control; format: functional; conditions: HCT-116, 24 h, read-out: GI; in short: as §2
MCF7 [28] = experiment: Growth inhibition of human MCF7 cells at 5 uM after 24 hrs by MTT assay relative to control; format: functional; conditions: MCF7, 24 h, read-out: GI; in short: as §2
HCT-116 [29] = experiment: Induction of morphological changes in human HCT116 cells assessed as cell shrinkage at 2.5 uM measured after 24 hrs by Hoechst 33258 staining based fluorescence microscopic analysis; format: functional
HCT-116 [30] = experiment: Induction of apoptosis in human HCT116 cells assessed as late apoptotic cells at 2.5 uM after 24 hrs by Annexin V-FITC/propidium iodide staining based flow cytometry (reference value: 7.36%); format: functional
HCT-116 [31] = experiment: Potentiation of cisplatin-induced apoptosis in human HCT116 cells assessed as late apoptotic cells at 2.5 uM preincubated for 24 hrs followed by cisplatin addition and measured after 48 hrs by Annexin V-FITC/propidium iodide staining based flow cytometry (reference value: 11.5%); format: functional; in short: as §1

inhibition [19] | SMILES | Activity (HCT-116 [1]) | viability at 2.5 µM (HCT-116 [2]) [%] | inhibition of growth at 5 µM (HepG2 [3]) [%] | inhibition of growth at 5 µM (A549 [4]) [%] | inhibition of growth at 10 µM (HepG2 [5]) [%] | Activity (HCT-116 [6]) [%] | inhibition of growth at 5 µM (HeLa [7]) [%] | inhibition of growth at 5 µM (HCT-116 [8]) [%] | inhibition of growth at 10 µM (MCF7 [9]) [%] | Activity (HCT-116 [10]) | inhibition of growth at 10 µM (HeLa [11]) [%] | Activity (HCT-116 [12]) | inhibition of growth at 10 µM (A549 [13]) [%] | Activity (L02 [14]) | Activity (HCT-116 [15]) [%] | Activity (HCT-116 [16]) [%] | inhibition of growth at 10 µM (KB [17]) [%] | Activity (HCT-116 [18]) [%] | inhibition of growth at 5 µM (KB [20]) [%] | also measured
Dose-dependent effect | Cc1ccc(-c2nnc(-c3c[nH]c4ncc(-c5ccc(S(C)(=O)=O)cc5)cc4c3=O)o2)cc1 | Active | 31.2 | 6.9 | 6.69 | 8.94 | 10.8 | 10.4 | 20.4 | 10.6 | Active | 18.5 | Active | 11.2 | Non-Toxic | 20 | 31.2 | 3.19 | 10.6 | 0.43 | inhibition of growth at 10 µM (HCT-116 [21]): 24.4%; Activity (HCT-116 [22]): Active; Activity (L02 [23]): Non-Toxic; viability at 2.5 µM (HCT-116 [24]): 72.4%; inhibition of growth at 2.5 µM (HCT-116 [25]): 54.8%; Activity (HCT-116 [26]): Active; inhibition of growth at 2.5 µM (HCT-116 [27]): 7.47%; inhibition of growth at 5 µM (MCF7 [28]): 6.26%; Activity (HCT-116 [29]): Active; Activity (HCT-116 [30]): 6.26%; Activity (HCT-116 [31]): 17.7%
Dose-dependent effect | Cc1cccc(-c2nnc(-c3c[nH]c4ncc(-c5ccc(S(C)(=O)=O)cc5)cc4c3=O)o2)c1 | Active | 52.4 | 13.2 | 7.92 | 13.3 | 18.1 | 1.49 | 20.4 | 7.76 | Active | 2.57 | Active | 8.95 | Non-Toxic | 6.98 | 23.4 | 7.5 | 4.61 | 3.7 | inhibition of growth at 10 µM (HCT-116 [21]): 25.2%; Activity (HCT-116 [22]): Active; Activity (L02 [23]): Non-Toxic; viability at 2.5 µM (HCT-116 [24]): 70.4%; inhibition of growth at 2.5 µM (HCT-116 [25]): 50.8%; Activity (HCT-116 [26]): Active; inhibition of growth at 2.5 µM (HCT-116 [27]): 8.13%; inhibition of growth at 5 µM (MCF7 [28]): 1.86%; Activity (HCT-116 [29]): Active; Activity (HCT-116 [30]): 6.89%; Activity (HCT-116 [31]): 17.2%
